Laboratory results as given in ChEMBL document CHEMBL3585257, “Structure-Activity Relationship Studies of 3-epi-Deoxynegamycin Derivatives as Potent Readthrough Drug Candidates” (ACS Med Chem Lett, 2015).
Converted amounts (≈) assume the structure as drawn.

Legend:
COS-7 [1] = assay: (§1) Mutation read through activity in african green monkey COS7 cells transfected with dual-reporter plasmid encoding beta-galactosidase and luciferase genes connected with TGA-containing mouse mdx gene exon 23 nucleotide sequence as premature termination codon assessed as ratio of luciferase activity to beta-galactosidase activity at 200 uM incubated for 48 hrs at 37 degC relative to basal level; format: functional, Chlorocebus aethiops
Method in brief: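 COS-7 cells transfected with a dual-reporter plasmid: constitutive β-galactosidase upstream of a TGA premature stop codon, luciferase downstream. Compounds tested at 200 μM. Lysate luciferase/β-galactosidase activity ratio expressed relative to untreated (D-MEM) basal level = 1; some series normalized to a reference compound instead. Triplicate, mean ± SD.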

[2] = Drug metabolism in presence of porcine liver esterase assessed as (S)-2-[2-(3,5-Diaminopentanoyl)-1-methylhydrazinyl]acetic acid.2TFA formation in 100 mM pH 7.4 phosphate buffer at 37 degC incubated for 1 to 4 hrs; format: physicochemical; conditions: pig, isolated protein
[3] = Drug metabolism in presence of porcine liver esterase assessed as (S)-2-[2-(3,5-Diaminopentanoyl)-1-methylhydrazinyl]acetic acid.2TFA formation in 100 mM pH 7.4 phosphate buffer at 37 degC; conditions: pig, isolated protein, TDE = time-dependent effect
[4] = Stability in absence of porcine liver esterase assessed as compound remaining in 100 mM pH 7.4 phosphate buffer at 37 degC after 6 hrs; format: physicochemical; conditions: phosphate buffer without porcine liver esterase, read-out: Stability
Method in brief: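 Ester incubated without esterase in 100 mM phosphate buffer, pH 7.4, at 37 °C for 6 h. Percent compound remaining measured by RP-HPLC.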

[5] = Mutation read through activity in human cell-free protein synthesis system containing beta-galactosidase and luciferase genes connected with TGA-containing mouse mdx gene exon 23 nucleotide sequence as premature termination codon assessed as ratio of luciferase activity to beta-galactosidase activity at 20 uM incubated at 37 degC for 3 hrs relative to basal level
Method in brief: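 Cell-free translation of the β-galactosidase–TGA–luciferase dual reporter with compound at 20 μM. Readthrough given as luciferase/β-galactosidase ratio relative to no-compound control (= 1). n = 3, mean ± SD.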

COS-7 [6] = assay: as §1, with “20” for “200”; format: functional, Chlorocebus aethiops
COS-7 [7] = assay: as §1, with “activity at 25 to 200 uM” for “activity at 200 uM”; format: functional, cell-based; conditions: Chlorocebus aethiops
Staphylococcus aureus = assay: Toxicity against Staphylococcus aureus NBRC13276; format: functional
Escherichia coli = assay: Toxicity against Escherichia coli NBRC3972; format: functional

SMILES	Ratio (COS-7 [1])	further results
COc1cccc(COC(=O)CN(C)NC(=O)C[C@@H](N)CCN)c1	3.71	
CN(CC(=O)O)NC(=O)C[C@@H](N)CCCCN	2.05	
CN(CC(=O)OCc1cccc(Br)c1)NC(=O)C[C@@H](N)CCN	3.75	
COc1ccccc1COC(=O)CN(C)NC(=O)C[C@@H](N)CCN	3.1	
COc1ccc(COC(=O)CN(C)NC(=O)C[C@@H](N)CCN)cc1	3.25	
CN(CC(=O)NCc1ccccc1)NC(=O)C[C@@H](N)CCN	0.8	
CN(CC(=O)O)NC(=O)C[C@@H](N)CCCN	2.94	
CCOC(=O)CN(C)NC(=O)C[C@@H](N)CCN	2.08	
CN[C@@H]1[C@@H](O)[C@@H](O[C@@H]2[C@@H](O)[C@H](O[C@H]3O[C@H]([C@@H](C)O)[C@@H](O)[C@H](O)[C@H]3N)[C@@H](N)C[C@H]2N)OC[C@]1(C)O [GENETICIN]	6.65	
CN(CC(=O)OCc1cccc(Cl)c1)NC(=O)C[C@@H](N)CCN	4.9	Drug metabolism [2]: metabolite_detected; Drug metabolism [3]: tde; remaining at 6 h [4]: 94%; Ratio [5]: 1.23; Ratio (COS-7 [6]): 3.58
CN(CC(=O)OCc1ccccc1Cl)NC(=O)C[C@@H](N)CCN	3.34	
CN(CC(=O)O)NC(=O)CC(N)CN (single isomer, unassigned)	1.49	
CN(CC(=O)OCc1ccc(Cl)cc1)NC(=O)C[C@@H](N)CCN	4.21	
CN(CC(=O)OCc1ccc([N+](=O)[O-])cc1)NC(=O)C[C@@H](N)CCN	3.05	
CCNC(=O)CN(C)NC(=O)C[C@@H](N)CCN	1.42	
CN(CC(=O)OCc1cccc([N+](=O)[O-])c1)NC(=O)C[C@@H](N)CCN	3.21	
CN(CC(=O)O)NC(=O)[C@@H](N)CCCCN	1.01	
CN(CC(=O)OCc1ccccc1[N+](=O)[O-])NC(=O)C[C@@H](N)CCN	4.51	
CN(CC(=O)O)NC(=O)[C@@H](N)CN	1.3	
CN(CC(=O)OCc1ccc(Br)cc1)NC(=O)C[C@@H](N)CCN	2.98	
CN(CC(=O)O)NC(=O)[C@@H](N)CCN	1.07	
CN(CC(=O)O)NC(=O)C[C@H](N)C[C@@H](O)CN [NEGAMYCIN]	1.81	
CN(CC(=O)O)NC(=O)C[C@@H](N)CCN	4.28	Activity (COS-7 [7]): Dose-dependent effect; MIC (Staphylococcus aureus): 1020 µg/mL (≈ 4.69 mM); MIC (Escherichia coli): ≥ 1020 µg/mL; Ratio [5]: 2.72; Ratio (COS-7 [6]): 3.1
CN(CC(=O)OCc1ccccc1)NC(=O)C[C@@H](N)CCN	4.04	
CN(CC(=O)O)NC(=O)[C@@H](N)CCCN	0.99	
CN(CC(=O)OCc1ccccc1Br)NC(=O)C[C@@H](N)CCN	3.83	
